Xi reactivation: activators of inactive X chromosome reactivation, primary screen, imaging, XiGFP fibroblasts, GFP high-content imaging, set 2 | activation, % at 7.58 µM | hit rate 0.055% among 360,000 | XiGFP mouse fibroblasts, % GFP-positive cells imaging, 3 d; cells co-treated with 5-aza-dC sensitizer; scaled so ellipticine positive control = 100%;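 active means mean normalized replicate activation at least 10% and every replicate at or above 10%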
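Material: SV40-immortalized XiGFP fibroblast cells, line 68-5-11 | Buffer or medium: DMEM containing 5-aza-dC | Dosing: One concentration, pinned | Times: 3 d treatment, 15 min room-temperature fixation | Controls: Ellipticine 6 µM positive control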
ABHD5-PLIN5 inh: ABHD5-PLIN5 interaction inhibitors, primary screen, cell lysate, split luciferase complementation, luminescence. hit rate 0.78% among 360,000. inhibition, % at 4 µM. AID 602281, 2012. Perilipin-5 (Homo sapiens) + 1-acylglycerol-3-phosphate O-acyltransferase ABHD5 (Homo …. Split G. princeps luciferase complementation, 4 h;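 active means inhibition above the mean inhibition across every tested compound plus 3 SD, cut at about 22% in these data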
Rpn11 block: Rpn11 (PSMD14) deubiquitinase inhibitors, primary screen, biochemical, fluorescence polarization, uHTS | 26S proteasome non-ATPase regulatory subunit 14 (Homo sapiens), O00487 | human 26S proteasome, Ub4-pepOG fluorescence polarization; 20S core pre-blocked with epoxomicin | inhibition, % at 20 µM | hit rate 0.59% among 360,000;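 active means inhibition at 20 µM, scaled to each plate's controls, above about 33%, limit read from the data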
Rin1 Abl inh: inhibitors of Rin1-Abl protein binding, primary screen, biochemical, TR-FRET | Tyrosine-protein kinase ABL1 (Homo sapiens) + Ras and Rab interactor 1 (Homo sapiens), … | inhibition, % at 7.35 µM | hit rate 0.4% among 360,000; in the data active means inhibition above about 5%, passing the limit was not always enough
NadD block: inhibitors of S. aureus NadD, primary screen, biochemical, colorimetric, uHTS; Nicotinate-nucleotide adenylyltransferase NadD (Staphylococcus aureus N315); AID 602399, 2012; purified NadD enzyme, colorimetric absorbance read-out; hit rate 0.78% among 360,000; inhibition, % at 20 µM; in the data active means inhibition above about 26%
ABHD5-PLIN5 conf: ABHD5-PLIN5 interaction inhibitors, confirmation, biochemical, luminescence; hit rate 67% among 2,200; shares compounds with ABHD5-PLIN5 inh; inhibition, % at 4 µM; in the data active means inhibition above about 23%
HNF4 counter: HNF4 dimerization inhibitors, counter-screen for ABHD5-PLIN5 interaction inhibitor project, biochemical, split-luciferase complementation, luminescence; shares compounds with ABHD5-PLIN5 inh; inhibition, % at 4 µM; hit rate 77% among 2,200;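 active means mean inhibition across replicate wells exceeding the computed hit threshold, cut at about 13% in these data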;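 further: light from luciferase halves that rejoin when HNF4 fusion proteins dimerize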
Target sequence (P41235 whole entry, looked up, the tested form may be a part): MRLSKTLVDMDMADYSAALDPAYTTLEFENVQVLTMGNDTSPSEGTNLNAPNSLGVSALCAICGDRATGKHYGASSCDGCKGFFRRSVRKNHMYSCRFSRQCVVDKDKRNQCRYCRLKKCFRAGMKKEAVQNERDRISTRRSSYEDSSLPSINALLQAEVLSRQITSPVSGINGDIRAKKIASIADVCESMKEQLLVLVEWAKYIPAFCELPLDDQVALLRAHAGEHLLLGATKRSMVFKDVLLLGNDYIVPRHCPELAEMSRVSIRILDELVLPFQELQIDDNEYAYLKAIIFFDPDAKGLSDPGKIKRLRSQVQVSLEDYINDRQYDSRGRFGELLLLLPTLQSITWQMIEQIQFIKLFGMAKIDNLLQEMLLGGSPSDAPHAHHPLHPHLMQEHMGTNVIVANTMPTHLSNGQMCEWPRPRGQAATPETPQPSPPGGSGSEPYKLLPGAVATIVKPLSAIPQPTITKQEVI
A number is an active result; 0 = inactive; - = not tested or not shown. An excerpt weighted towards active compounds, which were near 1.9% of everything screened.

SMILES | Xi reactivation | ABHD5-PLIN5 inh | Rpn11 block | Rin1 Abl inh | NadD block | ABHD5-PLIN5 conf | HNF4 counter
COc1cc(/C=C(\C#N)C(=O)Nc2cccc(C(=O)O)c2)ccc1OCc1ccc(C)cc1 | 0 | 0 | 0 | 0 | 0 | - | -
Oc1c(Br)cc(Br)cc1/C=N/Nc1ccc(Cl)nn1 | 0 | 0 | 0 | 0 | 0 | - | -
CCOc1cc(N)c(Cl)cc1C(=O)NCC1CN(Cc2ccc(F)cc2)CCO1 (stereo unspecified) | 0 | 71 | 0 | 0 | 0 | 78 | 33
CCC(=O)Nc1ccc2c(c1)OC[C@@H](C)N(Cc1cccnc1)C[C@@H](C)[C@@H](OC)CN(C)C2=O | 0 | - | - | - | - | - | -
COc1ccc(OCc2cn(CC(=O)c3ccc(O)cc3)nn2)cc1 | 0 | 23.6 | 0 | 0 | 0 | 60.1 | 30.2
CC(C)NC(=O)N(C)C[C@@H]1Oc2ccc(NS(C)(=O)=O)cc2C(=O)N(C)C[C@H]1C | 0 | - | - | - | - | - | -
CCOC(=O)c1cc2c(=O)n3ccccc3nc2n(Cc2ccco2)c1=NC(=O)c1ccccc1OCC | 0 | 24 | 0 | 0 | 0 | 0 | 45
O=C(C=Cc1ccccn1)c1ccccc1 | 0 | 79.0 | 0 | 0 | 0 | 92.8 | 103.0
CCC(=O)Nc1cccc(C(=O)/C=C/c2ccccc2)c1 | - | 68 | 0 | 0 | 0 | 75 | 53
COC(=O)c1ccc2nc(-c3ccco3)c(Cc3cccc(Cl)c3)n2c1 | 0 | 0 | - | - | 0 | - | -
CCN1C/C(=C/c2ccc(OC)c(O)c2)C(=O)/C(=C/c2ccc(OC)c(O)c2)C1 | 0 | 42 | 0 | 0 | 0 | 51 | 30
NC1=NC(=O)/C(=C\c2cc([N+](=O)[O-])ccc2Cl)S1 | 0 | 25.4 | 0 | 0 | 0 | 24.1 | 18.6
Cc1ccc(S(=O)(=O)N(C(=O)c2ccco2)c2cc3sc(=O)oc3c3ccccc23)cc1 | 0 | 30.8 | 0 | 0 | 0 | 0 | 109.3
C[C@@H]1CCCCO[C@H](CN(C)C(=O)Nc2ccc3c(c2)OCO3)[C@@H](C)CN([C@@H](C)CO)C(=O)c2cc(NC(=O)c3ccncc3)ccc2O1 | 0 | - | - | - | - | - | -
N=c1c(C(=O)NCc2ccco2)cc2c(=O)n3ccccc3nc2n1CC1CCCO1 (stereo unspecified) | - | 27.9 | 0 | 0 | 0 | 0 | 0
COc1ccc(/C=C2\CN(Cc3ccccc3)C/C(=C\c3ccc(OC)c(O)c3)C2=O)cc1O | 0 | 72 | 0 | 0 | 0 | 93 | 86
Cc1cccc2cc(/C=C/C(=O)c3ccco3)c(Cl)nc12 | 0 | 42 | 0 | 0 | 0 | 73 | 63
O=C(/C=C/c1ccc(-c2ccccc2[N+](=O)[O-])o1)c1ccc(F)cc1 | - | 29 | 0 | 0 | 0 | 43 | 33
CCOC(=O)c1c(NC(=O)CC(C)C)sc(C(C)=O)c1C | - | 0 | 0 | 0 | 0 | - | -
Cc1ccc(S(=O)(=O)/N=C/c2ccco2)cc1 | - | 91.7 | 0 | 0 | 0 | 0 | 0
CCOC(=O)c1c(NC(=O)C(=O)N/N=C/c2ccc(OCC)cc2)sc2c1CCCCC2 | 0 | 0 | 0 | 0 | 0 | - | -
C[C@@H]1CN([C@@H](C)CO)C(=O)Cc2cc(NC(=O)C3CC3)ccc2O[C@@H]1CN(C)Cc1ccc2c(c1)OCO2 | 0 | - | - | - | - | - | -
C=CCCC1(C)C(=O)N(c2ccccc2)c2ccccc21 (stereo unspecified) | 0 | 0 | 0 | 0 | 0 | - | -
C=CCn1c(SCC(=O)NCC2CCCO2)nc2scc(-c3ccco3)c2c1=O (stereo unspecified) | - | 34.1 | 0 | 0 | 0 | 33.9 | 82.1
O=C(C1CCCO1)N1CCN(Cc2c(O)ccc3ccccc23)CC1 (stereo unspecified) | - | 41 | 0 | 0 | 0 | 72 | 102
SMILES | Xi reactivation | ABHD5-PLIN5 inh | Rpn11 block | Rin1 Abl inh | NadD block | ABHD5-PLIN5 conf | HNF4 counter
CCSC1=NC(C)(C)C=C(/C=C/c2ccc(Cl)cc2Cl)N1 | - | 26 | 0 | 0 | 0 | 32 | 33
CC(=O)N[C@H]1CC[C@@H](CCNC(=O)C2CC2)O[C@@H]1CO | 0 | - | - | - | - | - | -
Cc1cc(C)nc(NC(=O)/C=C/c2ccccc2Cl)n1 | - | 0 | 0 | 0 | 0 | - | -
Cc1ccc2oc3c(SCc4nc5ccccc5[nH]4)nc(C)nc3c2c1 | 0 | 0 | - | 0 | 0 | - | -
CNC[C@@H]1Oc2ncccc2C(=O)N(C)C[C@H]1C | 0 | - | - | - | - | - | -
CC(=C/C(=O)O)/C=C/c1ccco1 | 0 | 25 | 0 | 0 | 0 | 0 | 17
COC(CNC(=O)CCc1c(C)nc2c(c(C)nn2-c2ccc(C)cc2)c1C)OC | 0 | 0 | 0 | 0 | 0 | - | -
CC(C)(C)c1cc[n+](/C(C(=S)Nc2ccccc2F)=C(/[O-])c2ccc3c(c2)OCCO3)cc1 | 0 | 0 | 0 | 0 | 0 | - | -
COc1ccc(C(=O)/C=C/c2ccccc2)c(OC)c1 | - | 26.1 | 0 | 0 | 0 | 41.7 | 28.1
O=C(NCCCN1CCOCC1)c1sc2cc([N+](=O)[O-])ccc2c1Cl | - | 24 | 0 | 0 | 0 | 0 | 66
CCC(=O)Nc1cccc(C(=O)c2ccccc2)c1 | - | 0 | 0 | 0 | 0 | - | -
O=C(C[n+]1cccc(CNC(=O)c2ccc(OC(F)F)cc2)c1)Nc1cccc(C(F)(F)F)c1 | 0 | 32 | 0 | 0 | 0 | 24 | 0
CCCNC(=O)[C@@H]1[C@@H](CO)[C@@H]2Cn3c(ccc(-c4ccccc4OC)c3=O)[C@@H]2N1S(C)(=O)=O | 0 | - | - | - | - | - | -
O=C(CCl)Nc1nc(-c2ccco2)c(-c2ccco2)s1 | 0 | 37.2 | 0 | 0 | 0 | 36.0 | 53.7
O=C(C=Cc1ccccc1)c1ccc([N+](=O)[O-])cc1 | 0 | 67 | 0 | 0 | 0 | 95 | 91
Cc1ccc2c(c1)/C(=C/c1ccccc1F)C(=O)N2 | 0 | 31.0 | 0 | 0 | 0 | 44.0 | 39.5
Cc1cccc(NC(=S)N(CCCN2CCOCC2)Cc2cn(C)c3ccccc23)c1 | - | 23.3 | 0 | 0 | 0 | 0 | 0
COc1ccc(N2CCN(S(=O)(=O)CCNC(=O)Cc3ccc([N+](=O)[O-])cc3)CC2)cc1 | 0 | 68 | 0 | 0 | 0 | 0 | 0
COc1ccc2c3c([nH]c2c1)[C@@H](CO)N(C)CC31CCN(C(=O)c2cccnc2)CC1 | 0 | - | - | - | - | - | -
CCOC(=O)C1CCN(C(=O)CCCn2nc(CC)n3c(cc4occc43)c2=O)CC1 | 0 | 0 | 0 | 0 | 0 | - | -
O=C(/C(=C/c1ccc(Cl)cc1)c1nc2ccccc2[nH]1)c1ccccc1 | - | 28 | 0 | 0 | 0 | 100 | 94

From PubChem BioAssay
